Measured values reported in ChEMBL document CHEMBL5357024, “MDM2 Antagonist Idasanutlin Reduces HDAC1/2 Abundance and Corepressor Partners but Not HDAC3” (ACS Med Chem Lett, 2024).
Calls of active or inactive are those of the source. The calls are words filed in the database; no cut-off is given here.

Columns and labels:
[1] = target: von Hippel-Lindau disease tumor suppressor/Histone deacetylase 1 (Homo sapiens) (UniProt Q13547+P40337); assay: PROTAC activity at VHL/HDAC1 in human HCT-116 cells assessed as decrease in HDAC1 abundance by measuring remaining activity at 10 uM measured after 24 hrs by Western blot analysis (reference value: 100%); type: cell-based
Sequence of von Hippel-Lindau disease tumor suppressor/Histone deacetylase 1 (Homo sapiens) (P40337 whole entry, looked up): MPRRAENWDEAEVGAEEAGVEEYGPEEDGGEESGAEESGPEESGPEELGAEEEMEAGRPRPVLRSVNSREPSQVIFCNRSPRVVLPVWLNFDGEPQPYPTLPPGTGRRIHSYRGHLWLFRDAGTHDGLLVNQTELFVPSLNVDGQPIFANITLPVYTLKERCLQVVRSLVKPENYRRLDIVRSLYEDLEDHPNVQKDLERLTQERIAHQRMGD
Sequence of von Hippel-Lindau disease tumor suppressor/Histone deacetylase 1 (Homo sapiens) (Q13547 whole entry, looked up): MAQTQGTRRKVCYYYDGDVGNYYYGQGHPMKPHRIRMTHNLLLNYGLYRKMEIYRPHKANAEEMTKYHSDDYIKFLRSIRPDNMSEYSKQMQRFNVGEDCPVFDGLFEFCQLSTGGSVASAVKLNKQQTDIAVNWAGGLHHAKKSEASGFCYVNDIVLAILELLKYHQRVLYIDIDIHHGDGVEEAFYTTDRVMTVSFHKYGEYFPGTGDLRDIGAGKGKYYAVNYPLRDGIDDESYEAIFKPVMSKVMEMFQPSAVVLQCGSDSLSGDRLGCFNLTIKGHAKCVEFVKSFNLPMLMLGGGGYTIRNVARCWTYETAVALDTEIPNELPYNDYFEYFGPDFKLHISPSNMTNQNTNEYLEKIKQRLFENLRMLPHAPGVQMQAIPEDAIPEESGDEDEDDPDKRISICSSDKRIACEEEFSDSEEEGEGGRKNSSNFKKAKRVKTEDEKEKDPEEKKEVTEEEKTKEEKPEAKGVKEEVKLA
Procedure, shortened: (§1)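 HCT116 cells in DMEM with 10% FBS and glutamine/penicillin/streptomycin at 37 °C, 5% CO2. Seeded 4 × 10^5 cells/well, after 24 h treated 24 h with DMSO or compound in fresh medium. Lysed in Tris-HCl/NaCl/NP-40/Triton X-100 buffer with protease inhibitor, Bradford-quantified, 30 μg protein per lane. Quantitative Western blot with specific HDAC1/2/3 antibodies, IRDye secondaries, infrared imaging, versus DMSO. n = 2 replicates.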

[2] = target: von Hippel-Lindau disease tumor suppressor/Histone deacetylase 2 (Homo sapiens) (UniProt Q92769+P40337); assay: PROTAC activity at VHL/HDAC2 in human HCT-116 cells assessed as decrease in HDAC2 abundance by measuring remaining activity at 10 uM measured after 24 hrs by Western blot analysis (reference value: 100%); type: cell-based; procedure, shortened: as §1
Sequence of von Hippel-Lindau disease tumor suppressor/Histone deacetylase 2 (Homo sapiens) (P40337 whole entry, looked up): as the sequence (P40337 whole entry, looked up) above
Sequence of von Hippel-Lindau disease tumor suppressor/Histone deacetylase 2 (Homo sapiens) (Q92769 whole entry, looked up): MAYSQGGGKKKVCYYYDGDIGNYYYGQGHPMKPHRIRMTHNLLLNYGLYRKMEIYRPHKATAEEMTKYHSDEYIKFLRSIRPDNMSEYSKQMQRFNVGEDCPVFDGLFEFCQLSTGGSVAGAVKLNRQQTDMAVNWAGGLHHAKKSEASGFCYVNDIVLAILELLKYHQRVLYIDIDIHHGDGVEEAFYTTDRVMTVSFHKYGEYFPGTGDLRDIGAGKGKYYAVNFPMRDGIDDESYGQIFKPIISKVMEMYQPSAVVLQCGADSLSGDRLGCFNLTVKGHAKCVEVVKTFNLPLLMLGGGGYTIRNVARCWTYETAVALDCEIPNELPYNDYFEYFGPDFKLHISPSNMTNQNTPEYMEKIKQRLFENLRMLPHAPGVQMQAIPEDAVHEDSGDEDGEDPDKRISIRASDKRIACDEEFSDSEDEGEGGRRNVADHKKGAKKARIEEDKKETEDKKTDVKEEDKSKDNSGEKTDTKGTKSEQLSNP

[3] = target: von Hippel-Lindau disease tumor suppressor/Histone deacetylase 3 (Homo sapiens) (UniProt O15379+P40337); assay: PROTAC activity at VHL/HDAC3 in human HCT-116 cells assessed as reduction in HDAC3 abundance by measuring remaining activity at 10 uM measured after 24 hrs by Western blot analysis (reference value: 100%); type: cell-based; procedure, shortened: as §1
Sequence of von Hippel-Lindau disease tumor suppressor/Histone deacetylase 3 (Homo sapiens) (O15379 whole entry, looked up): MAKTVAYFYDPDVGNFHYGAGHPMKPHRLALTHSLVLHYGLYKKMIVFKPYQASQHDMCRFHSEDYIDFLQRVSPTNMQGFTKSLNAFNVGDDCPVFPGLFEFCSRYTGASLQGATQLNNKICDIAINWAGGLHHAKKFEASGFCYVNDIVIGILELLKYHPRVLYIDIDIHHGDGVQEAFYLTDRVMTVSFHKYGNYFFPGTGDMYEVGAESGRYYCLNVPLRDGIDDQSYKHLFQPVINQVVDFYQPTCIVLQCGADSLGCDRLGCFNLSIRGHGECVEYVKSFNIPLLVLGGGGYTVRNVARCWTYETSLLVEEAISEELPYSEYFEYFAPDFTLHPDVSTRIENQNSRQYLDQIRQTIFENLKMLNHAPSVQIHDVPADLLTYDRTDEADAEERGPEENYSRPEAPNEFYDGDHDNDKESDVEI
Sequence of von Hippel-Lindau disease tumor suppressor/Histone deacetylase 3 (Homo sapiens) (P40337 whole entry, looked up): as the sequence (P40337 whole entry, looked up) above

HCT-116 [4] = assay: Effect on histone H3 lysine K56 acetylation in human HCT-116 cells assessed as increase in H3K56ac level at 10 uM by Western blot analysis; type: functional, cell-based
Procedure, shortened: (§2)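 HCT116 cells (DMEM, 10% FBS, glutamine/pen/strep, 37 °C, 5% CO2) seeded 24 h, then treated with DMSO or compound in fresh medium. Pellets after lysis were acid-extracted with 0.4 N H2SO4 at 4 °C overnight. Acid histone extract run on 4–12% bis-Tris gels, transferred to nitrocellulose and probed for H3K56ac. IRDye secondaries with infrared imaging.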

[5] = target: T1, Paired amphipathic helix protein Sin3a (Homo sapiens) (UniProt Q96ST3); assay: Induction of SIN3A degradation in human HCT-116 cells assessed as reduction in SIN3A abundance by measuring remaining activity at 10 uM measured after 24 hrs by Western blot analysis (reference value: 100%); type: cell-based
T1 sequence (whole entry): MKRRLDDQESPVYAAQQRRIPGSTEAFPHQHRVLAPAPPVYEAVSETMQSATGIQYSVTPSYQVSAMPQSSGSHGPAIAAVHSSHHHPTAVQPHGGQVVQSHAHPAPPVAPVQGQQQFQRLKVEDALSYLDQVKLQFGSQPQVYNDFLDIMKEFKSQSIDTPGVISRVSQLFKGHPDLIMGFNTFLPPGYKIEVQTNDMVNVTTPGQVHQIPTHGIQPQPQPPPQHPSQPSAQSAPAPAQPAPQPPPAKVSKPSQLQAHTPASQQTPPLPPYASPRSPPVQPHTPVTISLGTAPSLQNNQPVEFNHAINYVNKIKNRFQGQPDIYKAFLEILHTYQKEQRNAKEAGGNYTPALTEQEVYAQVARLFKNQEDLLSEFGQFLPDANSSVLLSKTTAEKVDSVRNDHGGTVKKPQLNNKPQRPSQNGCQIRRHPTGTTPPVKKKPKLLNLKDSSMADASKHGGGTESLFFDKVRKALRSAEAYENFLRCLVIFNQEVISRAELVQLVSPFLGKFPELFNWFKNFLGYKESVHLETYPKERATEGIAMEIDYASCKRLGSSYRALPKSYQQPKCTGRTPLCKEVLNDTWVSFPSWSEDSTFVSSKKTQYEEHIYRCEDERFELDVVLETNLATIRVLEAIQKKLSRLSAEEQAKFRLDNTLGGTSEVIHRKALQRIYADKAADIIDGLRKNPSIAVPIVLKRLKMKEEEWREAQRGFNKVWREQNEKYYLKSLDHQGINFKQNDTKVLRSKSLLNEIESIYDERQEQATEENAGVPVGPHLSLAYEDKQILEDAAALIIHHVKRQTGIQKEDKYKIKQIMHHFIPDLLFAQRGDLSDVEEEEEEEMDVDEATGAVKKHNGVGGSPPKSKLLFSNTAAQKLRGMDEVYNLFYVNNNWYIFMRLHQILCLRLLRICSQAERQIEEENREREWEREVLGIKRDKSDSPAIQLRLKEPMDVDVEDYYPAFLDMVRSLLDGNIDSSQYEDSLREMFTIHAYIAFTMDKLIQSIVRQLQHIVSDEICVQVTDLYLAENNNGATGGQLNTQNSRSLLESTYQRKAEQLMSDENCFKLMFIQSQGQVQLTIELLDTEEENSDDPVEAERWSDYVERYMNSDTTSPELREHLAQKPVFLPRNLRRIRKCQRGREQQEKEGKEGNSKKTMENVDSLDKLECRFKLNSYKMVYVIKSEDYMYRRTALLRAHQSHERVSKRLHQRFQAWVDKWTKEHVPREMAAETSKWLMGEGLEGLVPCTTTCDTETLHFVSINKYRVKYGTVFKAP
Procedure, shortened: (§3)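 HCT116 cells seeded in six-well plates for 24 h, then exposed 24 h to compound (0.01–10 μM) or DMSO in fresh medium. Lysis in Tris-HCl/NaCl/NP-40/Triton X-100 with protease inhibitor. Bradford-normalised 30 μg protein per lane. Quantitative Western blot used specific HDAC1, HDAC2, HDAC3, LSD1 or Sin3a antibodies with IRDye secondaries. Abundance compared with DMSO, n = 2 replicates.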

[6] = target: Lysine-specific histone demethylase 1A (Homo sapiens) (UniProt O60341); assay: Induction of LSD1 degradation in human HCT-116 cells assessed as reduction in LSD1 abundance by measuring remaining activity at 10 uM measured after 24 hrs by Western blot analysis (reference value: 100%); type: cell-based; procedure, shortened: as §3
HCT-116 [7] = assay: Effect on histone H3 lysine K56 acetylation in human HCT-116 cells assessed as increase in H3K56ac level at 0.1 to 10 uM by Western blot analysis; type: functional, cell-based; settings: dose 0.1-10 µM; procedure, shortened: as §2
[8] = target: T2, E3 ubiquitin-protein ligase Mdm2/Histone deacetylase 1 (Homo sapiens) (UniProt Q00987+Q13547); assay: PROTAC activity at MDM2/HDAC1 in human HCT-116 cells assessed as decrease in HDAC1 abundance by measuring remaining activity at 0.1 uM measured after 24 hrs by Western blot analysis (reference value: 100%); type: cell-based; procedure, shortened: as §3
T2 sequence (Q00987 whole entry, looked up): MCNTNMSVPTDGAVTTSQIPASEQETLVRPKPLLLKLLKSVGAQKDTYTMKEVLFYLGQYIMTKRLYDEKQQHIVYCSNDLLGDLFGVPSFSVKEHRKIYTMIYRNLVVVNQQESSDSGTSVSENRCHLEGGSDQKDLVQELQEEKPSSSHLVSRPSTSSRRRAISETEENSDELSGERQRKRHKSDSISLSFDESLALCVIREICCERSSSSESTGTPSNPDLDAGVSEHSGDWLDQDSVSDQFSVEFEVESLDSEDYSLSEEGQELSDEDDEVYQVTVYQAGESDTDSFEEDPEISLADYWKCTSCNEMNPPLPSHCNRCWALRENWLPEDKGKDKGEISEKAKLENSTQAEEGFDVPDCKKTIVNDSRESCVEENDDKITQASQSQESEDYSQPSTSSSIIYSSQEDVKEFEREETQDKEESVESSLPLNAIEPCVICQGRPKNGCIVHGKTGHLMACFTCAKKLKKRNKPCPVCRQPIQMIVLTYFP
T2 sequence (Q13547 whole entry, looked up): as the sequence (Q13547 whole entry, looked up) above

[9] = target: T2, E3 ubiquitin-protein ligase Mdm2/Histone deacetylase 1 (Homo sapiens); assay: PROTAC activity at MDM2/HDAC1 in human HCT-116 cells assessed as decrease in HDAC1 abundance by measuring remaining activity at 1 uM measured after 24 hrs by Western blot analysis (reference value: 100%); type: cell-based; procedure, shortened: as §3
[10] = target: T2, E3 ubiquitin-protein ligase Mdm2/Histone deacetylase 1 (Homo sapiens); assay: PROTAC activity at MDM2/HDAC1 in human HCT-116 cells assessed as decrease in HDAC1 abundance by measuring remaining activity at 10 uM measured after 24 hrs by Western blot analysis (reference value: 100%); type: cell-based; procedure, shortened: as §3
[11] = target: T3, E3 ubiquitin-protein ligase Mdm2/Histone deacetylase 2 (Homo sapiens) (UniProt Q00987+Q92769); assay: PROTAC activity at MDM2/HDAC2 in human HCT-116 cells assessed as decrease in HDAC2 abundance by measuring remaining activity at 0.1 uM measured after 24 hrs by Western blot analysis (reference value: 100%); type: cell-based; procedure, shortened: as §3
T3 sequence (Q00987 whole entry, looked up): as the sequence (Q00987 whole entry, looked up) above
T3 sequence (Q92769 whole entry, looked up): as the sequence (Q92769 whole entry, looked up) above

[12] = target: T3, E3 ubiquitin-protein ligase Mdm2/Histone deacetylase 2 (Homo sapiens); assay: PROTAC activity at MDM2/HDAC2 in human HCT-116 cells assessed as decrease in HDAC2 abundance by measuring remaining activity at 1 uM measured after 24 hrs by Western blot analysis (reference value: 100%); type: cell-based; procedure, shortened: as §3
[13] = target: T3, E3 ubiquitin-protein ligase Mdm2/Histone deacetylase 2 (Homo sapiens); assay: PROTAC activity at MDM2/HDAC2 in human HCT-116 cells assessed as decrease in HDAC2 abundance by measuring remaining activity at 10 uM measured after 24 hrs by Western blot analysis (reference value: 100%); type: cell-based; procedure, shortened: as §3
[14] = target: T4, E3 ubiquitin-protein ligase Mdm2/Histone deacetylase 3 (Homo sapiens) (UniProt Q00987+O15379); assay: PROTAC activity at MDM2/HDAC3 in human HCT-116 cells assessed as reduction in HDAC3 abundance by measuring remaining activity at 0.1 uM measured after 24 hrs by Western blot analysis (reference value: 100%); type: cell-based; procedure, shortened: as §1
T4 sequence (O15379 whole entry, looked up): as the sequence (O15379 whole entry, looked up) above
T4 sequence (Q00987 whole entry, looked up): as the sequence (Q00987 whole entry, looked up) above

[15] = target: T4, E3 ubiquitin-protein ligase Mdm2/Histone deacetylase 3 (Homo sapiens); assay: PROTAC activity at MDM2/HDAC3 in human HCT-116 cells assessed as reduction in HDAC3 abundance by measuring remaining activity at 1 uM measured after 24 hrs by Western blot analysis (reference value: 100%); type: cell-based; procedure, shortened: as §1
[16] = target: T4, E3 ubiquitin-protein ligase Mdm2/Histone deacetylase 3 (Homo sapiens); assay: PROTAC activity at MDM2/HDAC3 in human HCT-116 cells assessed as reduction in HDAC3 abundance by measuring remaining activity at 10 uM measured after 24 hrs by Western blot analysis (reference value: 100%); type: cell-based; procedure, shortened: as §1
[17] = target: Histone deacetylase 3 (Homo sapiens) (UniProt O15379); assay: Induction of HDAC3 degradation in human HCT-116 cells assessed as reduction in HDAC3 abundance by measuring remaining activity at 10 uM measured after 24 hrs by Western blot analysis; type: cell-based; procedure, shortened: as §3
Sequence of Histone deacetylase 3 (Homo sapiens) (O15379 whole entry): as the sequence (O15379 whole entry, looked up) above

[18] = target: Histone deacetylase 3 (Homo sapiens) (UniProt O15379); assay: Induction of HDAC3 degradation in human HCT-116 cells assessed as reduction in HDAC3 abundance by measuring remaining activity at 1 uM measured after 24 hrs by Western blot analysis; type: cell-based; procedure, shortened: as §3
[19] = Inhibition of LSD1-CoREST-HDAC (unknown origin) by AMC-fluorescence assay; design: species or system Homo sapiens

| SMILES | Activity [1] | Activity [2] | Activity [3] | Activity (HCT-116 [4]) | Activity [5] | Activity [6] | Activity (HCT-116 [7]) | Activity [8] | Activity [9] | Activity [10] | Activity [11] | Activity [12] | Activity [13] | Activity [14] | Activity [15] | Activity [16] | Activity [17] | Activity [18] | IC50 [19] |
| --- | --- | --- | --- | --- | --- | --- | --- | --- | --- | --- | --- | --- | --- | --- | --- | --- | --- | --- | --- |
| Cc1ncsc1-c1ccc(CNC(=O)[C@@H]2C[C@@H](O)CN2C(=O)[C@@H](NC(=O)CCCCCCCCCCC(=O)Nc2ccc(C(=O)Nc3ccccc3N)cc2)C(C)(C)C)cc1 | 37% | 58% | 88% | Active | 85% | 97% | – | – | – | – | – | – | – | – | – | – | – | – | – |
| COc1cc(C(=O)NCCOCCOCCOCCC(=O)Nc2ccc(C(=O)Nc3ccccc3N)cc2)ccc1NC(=O)[C@@H]1N[C@@H](CC(C)(C)C)[C@](C#N)(c2ccc(Cl)cc2F)[C@H]1c1cccc(Cl)c1F | – | – | – | – | – | – | inactive | 91% | 85% | 65% | 102% | 94% | 84% | 112% | 128% | 122% | – | – | – |
| COc1cc(C(=O)NCCCCCCCCCCCC(=O)Nc2ccc(C(=O)Nc3ccccc3N)cc2)ccc1NC(=O)[C@@H]1N[C@@H](CC(C)(C)C)[C@](C#N)(c2ccc(Cl)cc2F)[C@H]1c1cccc(Cl)c1F | – | – | – | – | – | – | – | 98% | 103% | 109% | 100% | 101% | 103% | 101% | 102% | 118% | – | – | – |
| COc1cc(C(=O)NCCCCCCCC(=O)Nc2ccc(C(=O)Nc3ccccc3N)cc2)ccc1NC(=O)[C@@H]1N[C@@H](CC(C)(C)C)[C@](C#N)(c2ccc(Cl)cc2F)[C@H]1c1cccc(Cl)c1F | – | – | – | – | – | – | – | 93% | 88% | 101% | 100% | 101% | 100% | 114% | 114% | 109% | – | – | – |
| CC(=O)Nc1ccc(C(=O)Nc2ccccc2N)cc1 [TACEDINALINE] | – | – | – | Active | 81% | 109% | – | – | – | – | – | – | – | – | – | – | 138% | 122% | ~0.5 µM |
| COc1cc(C(=O)O)ccc1NC(=O)[C@@H]1N[C@@H](CC(C)(C)C)[C@](C#N)(c2ccc(Cl)cc2F)[C@H]1c1cccc(Cl)c1F | – | – | – | – | – | – | – | – | – | – | – | – | – | – | – | – | 101% | 110% | – |
